# In ChEMBL document CHEMBL3112482, “Nonclassical antifolates, part 5. Benzodiazepine analogs as a new class of DHFR inhibitors: synthesis, antitumor testing and molecular modeling study” (Eur J Med Chem, 2014):
# Columns and labels:
# Assay type in all cases: functional
# Cancer cell lines [1] = assay: Ratio of 5-FU TGI to compound TGI for human renal cancer cells
# Cancer cell lines [2] = assay: Ratio of 5-FU TGI to compound TGI for human non-small cell lung cancer cells
# Cancer cell lines [3] = assay: Ratio of 5-FU GI50 to compound GI50 for human CNS cancer cells
# How it was run: (§1)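 Compounds passing the NCI single-dose primary screen were retested across the 60 human tumour cell lines (nine subpanels) over a 5-log dose range. GI50, TGI and LC50 were recorded for each cell line, with 5-fluorouracil run as the reference drug. Subpanel values for compound and 5-FU were then compared.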
# Cancer cell lines [4] = assay: Ratio of 5-FU GI50 to compound GI50 for human prostate cancer cells; how it was run: as §1
# Cancer cell lines [5] = assay: Ratio of 5-FU LC50 to compound LC50 for human colon cancer cells; how it was run: as §1
# Cancer cell lines [6] = assay: Ratio of 5-FU GI50 to compound GI50 for human ovarian cancer cells; how it was run: as §1
# Cancer cell lines [7] = assay: Ratio of 5-FU LC50 to compound LC50 for human prostate cancer cells; how it was run: as §1
# Cancer cell lines [8] = assay: Ratio of 5-FU LC50 to compound LC50 for human ovarian cancer cells; how it was run: as §1
# Cancer cell lines [9] = assay: Ratio of 5-FU LC50 to compound LC50 for human renal cancer cells; how it was run: as §1
# Leukemia cell = assay: Ratio of 5-FU TGI to compound TGI for human leukemia cells
# RPMI-8226 = assay: Growth inhibition of human RPMI8226 cells at 10 uM after 48 hrs; conditions: RPMI-8226, 48 h, read-out: GI
# How it was run: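 Single-dose primary screen in the NCI 60 human tumour cell line panel, run at the NCI facility. The panel covers nine subpanels: leukaemia, non-small cell lung, colon, CNS, melanoma, ovarian, renal, prostate and breast. Read-out was percent growth of treated cells, shown as a mean graph and reported as percent growth inhibition.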
SMILES,Ratio (Cancer cell lines [1]),Ratio (Cancer cell lines [2]),RatioGI50 (Cancer cell lines [3]),RatioGI50 (Cancer cell lines [4]),RatioLC50 (Cancer cell lines [5]),RatioGI50 (Cancer cell lines [6]),RatioLC50 (Cancer cell lines [7]),RatioLC50 (Cancer cell lines [8]),RatioLC50 (Cancer cell lines [9]),Ratio (Leukemia cell),inhibition of growth at 10 µM (RPMI-8226)
COc1cc(/C=C2\CCCc3c2nc(C)nc3-c2cc(OC)c(OC)c(OC)c2)cc(OC)c1OC,15,15,15,15,15,15,15,15,15,15,
Cc1nc2c(c(-c3ccc(Br)cc3)n1)CCC/C2=C\c1ccc(Br)cc1,,,,,,,,,,,73.7%
COc1cc(/C=C2\CCCc3c2nc(N)nc3-c2cc(OC)c(OC)c(OC)c2)cc(OC)c1OC,15,15,15,15,15,15,15,15,15,15,
COc1ccc(/C=C2\CCCc3c2nc(N)nc3-c2ccc(OC)c(OC)c2)cc1OC,,,,,,,,,,,84.8%
COc1ccc(/C=C2\CCCc3c2nc(C)nc3-c2ccc(OC)cc2)cc1,,,,,,,,,,,50.1%
COc1ccc(/C=C2\CCCC3=C(c4ccc(OC)cc4)Nc4ccccc4N=C32)cc1,,,,,,,,,,,74.3%
COc1ccc(/C=C2\CCCc3c2nc(N)nc3-c2ccc(OC)cc2)cc1,,,,,,,,,,,42.3%
COc1cc(/C=C2\CCCC3=C(c4cc(OC)c(OC)c(OC)c4)Nc4ccccc4N=C32)cc(OC)c1OC,11,11,11,11,11,11,11,11,11,11,
